In the library only some 4.8% were active in any assay of this set; here they are far more common.
NALP3 yeast inh = blocks the NALP3 inflammasome reconstituted in yeast. Yeast reconstituted NLRP3/ASC/caspase-1, beta-gal luminescence, 24 h. actives 0.39% (n = 330,000). inhibition, % at 10 µM;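 active means inhibition of 50% or more; inactive means inhibition below 50%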;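 further: plate controls were induced DMSO wells for no effect and uninduced yeast grown without galactose for full effect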
UCH37 DUB inh = blocks the human deubiquitinase UCH37; Q9Y5K5; purified proteasome/UCH37, Ub-AMC cleavage fluorescence; inhibition, % (no concentration beside the values); actives 0.33% (n = 330,000); AID 588478;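 active means mean inhibition over replicate wells above about 20%, limit read from the data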;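 further: 0% = compound-free wells with enzyme and 100% = wells lacking proteasome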
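assay system = human UCH37 enzyme supplied as purified proteasome complex | amount = proteasome at 0.15 nM in the dispensed enzyme solution | schedule = 30 min compound-proteasome preincubation then 25 min substrate reaction, room temperature | measured by = fluorescence, ex 355 nm, em 460 nm | benchmarks = no-proteasome wells (full inhibition) and compound-free wells (no inhibition)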
Calb FLC = affects C. albicans growth with fluconazole. C. albicans CaCi-2 + fluconazole, Alamar Blue growth, 48 h. actives 0.57% (n = 300,000). growth inhibition, % (test concentration not listed);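 active means growth inhibition above about 58% in most replicates, limit read from the data, passing the limit was not always enough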;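 further: all wells also contain fluconazole at 8 µg/ml as a sub-toxic cotreatment; 0% = median of DMSO wells and 100% = median of geldanamycin control wells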
NALP1 yeast inh = NALP1 inhibition. S. cerevisiae NALP1/ASC/caspase-1 growth, X-gal OD620, 72 h. inhibition, % at 10 µM. actives 0.61% (n = 280,000). AID 2071; in the data active means inhibition mostly above about 24%, no sharp cut-off; inactive means mostly below about 32%
ATG4B inhibitor = blocks human ATG4B protease cleavage of LC3 substrate. ATG4B cleavage of LC3-PLA2, NBD-HPC fluorescence, 1 h. inhibition, % at 8.33 µM. actives 0.51% (n = 340,000); in the data active means inhibition above about 40%
Target sequence (Q9Y4P1 whole entry, looked up): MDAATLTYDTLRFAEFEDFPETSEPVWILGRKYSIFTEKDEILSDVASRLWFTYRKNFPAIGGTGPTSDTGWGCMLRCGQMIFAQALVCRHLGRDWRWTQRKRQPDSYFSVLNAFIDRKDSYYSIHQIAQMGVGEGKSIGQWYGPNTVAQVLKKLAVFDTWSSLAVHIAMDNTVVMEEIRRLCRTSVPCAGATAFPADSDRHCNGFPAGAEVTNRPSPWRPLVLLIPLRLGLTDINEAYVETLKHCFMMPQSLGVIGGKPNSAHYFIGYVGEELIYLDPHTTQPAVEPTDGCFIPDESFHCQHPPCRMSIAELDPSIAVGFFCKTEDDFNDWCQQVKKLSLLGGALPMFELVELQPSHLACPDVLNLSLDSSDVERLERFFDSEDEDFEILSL
ALR H2O2 inh = human ALR oxidase inhibition via reduced H2O2; P55789; purified ALR, DTT oxidation, H2O2 HRP-luminol luminescence; inhibition, % (concentration not given with the values); actives 3.8% (n = 290,000);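 active means mean replicate inhibition above about 79%, with every replicate also reaching it, limit read from the data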
Target sequence (P55789 whole entry, looked up): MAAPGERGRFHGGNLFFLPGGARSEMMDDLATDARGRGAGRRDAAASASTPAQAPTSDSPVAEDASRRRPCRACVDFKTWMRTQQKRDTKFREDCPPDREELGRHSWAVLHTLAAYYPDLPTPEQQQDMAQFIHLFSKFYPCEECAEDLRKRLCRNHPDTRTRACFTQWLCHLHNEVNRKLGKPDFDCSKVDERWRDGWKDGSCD
NALP3 yeast conf = confirmation of NALP3 inhibitors in yeast; yeast expressing human NALP3, luminescence; inhibition, % at 10 µM; shares compounds with NALP3 yeast inh; AID 435006; actives 81% (n = 1,300); in the data active means inhibition above about 48%
Casp1-ASC yeast = counter-screen for NALP3 inhibitors: yeast caspase-1-ASC; shares compounds with NALP3 yeast inh; yeast expressing Caspase-1-ASC, luminescence counter screen; inhibition, % at 10 µM; actives 66% (n = 1,000); AID 488784
NALP3 yeast rt = confirmation retest of NALP3 inhibitors in yeast | shares compounds with NALP3 yeast inh | yeast expressing human NALP3, luminescence read-out | inhibition, % at 10 µM | actives 53% (n = 1,000)
* = called active by the depositor; . = not tested or not shown; ! = repeats disagree. Unless noted, no stated cut-off is given here; in the data, active means inhibition above about 50%; inactive means the rest.

SMILES	NALP3 yeast inh	UCH37 DUB inh	Calb FLC	NALP1 yeast inh	ATG4B inhibitor	ALR H2O2 inh	NALP3 yeast conf	Casp1-ASC yeast	NALP3 yeast rt
Cn1ccsc1=NS(=O)(=O)c1ccc(F)cc1	.	0	.	.	.	.	.	.	.
CCCCCCCCCCCCCCCC[n+]1ccc(/C=N/O)cc1	56*	.	.	50*	37	-2	36	.	.
CC(=O)Cc1nsc(Nc2ccc(F)cc2)n1	-6	2	-15	-11	5	.	.	.	.
O=C(NCCC1=CCCCC1)c1ccc([N+](=O)[O-])cc1	58*	10	-4	39	4	.	22	.	.
Cc1[nH]c2ccccc2c1C=NNc1cccc(C(=O)O)c1	.	-2	.	.	.	.	.	.	.
CCOC(=O)NN=C/C=C/c1ccccc1[N+](=O)[O-]	.	4	.	.	.	.	.	.	.
O=C(c1ccc2nccnc2c1)N1CCCC(Nc2ccc(F)c(F)c2)C1 (configuration not stated)	16	2	-5	7	-7	2	.	.	.
Cc1sc(NC(=O)Nc2ccccc2)c(C(N)=O)c1C	-4	-1	4	-4	-8	38	.	.	.
N#C/C(=N\Nc1ccc(Cl)cc1)C(=O)c1ccccc1	55*	.	26	21	29	.	59*	73*	84*
Cc1ccc(CNc2ccc3c(c2)OCO3)cc1	.	-4	-29	11	6	-15	.	.	.
Oc1c(I)cc(Cl)c2cccnc12	59*	1	.	70*	12	.	68*	72*	79*
O=c1cnnc(NN=Cc2ccc3c(c2)OCO3)[nH]1	.	5	.	.	.	.	.	.	.
O=c1c2ccccc2nc2c3ccccc3cnn12	56*	-69	-12	1	0	0	63*	55*	66*
CC(=O)O[C@H]1CC[C@@]2(C)C(CCC3C2CC[C@]2(C)OC(=O)CCC32)C1 (some centres not stated)	60*	1	30	21	-17	.	58*	59*	35
CSc1nc(-c2ccccc2)nc2c1COC(C)(C)C2	15	3	-8	-1	-10	-1	.	.	.
C[C@]12CCC3C(CC[C@H]4CC(O)CC[C@]34C)C1CC/C2=N/NC(=O)c1ccncc1 (some centres not stated)	56*	.	4	20	-4	4	80*	55*	44
CCc1ccc(NC(=O)c2nc(S(=O)(=O)Cc3ccccc3)ncc2Cl)cc1	60*	.	10	12	.	-5	73*	54*	66*
CCNC(=S)NN=Cc1ccccc1[N+](=O)[O-]	.	10	.	.	.	.	.	.	.
CCOC(=O)C1=C(COCCN)NC(C)=C(C(=O)OC)C1c1ccccc1Cl (configuration not stated)	53*!	-18	-4	.	2	12	59*	44	49
COc1ccc(C(=O)NNC(=S)NC(=O)c2ccc(Cl)cc2)cc1	54*	4	88*	.	-1	-20	58*	60*	58*
O=C(NN=Cc1ccc(Cl)c([N+](=O)[O-])c1)c1ccc2c(c1)OCCO2	.	4	.	.	.	.	.	.	.
Fc1ccc(Br)cc1C=Nn1cnnc1	.	-2	.	.	.	.	.	.	.
CN1C(=O)/C(=C/c2ccc(O)c([N+](=O)[O-])c2)NC1=S	29	18	24	8	-4	46	.	.	.
CCCn1c(SCC(=O)Nc2ccc(F)c(Cl)c2)nc(O)cc1=O	-4	3	.	.	2	.	.	.	.
Oc1ccc(C(=S)N2CCCC2)cc1	-2	6	-9	-16	-2	9	.	.	.
SMILES	NALP3 yeast inh	UCH37 DUB inh	Calb FLC	NALP1 yeast inh	ATG4B inhibitor	ALR H2O2 inh	NALP3 yeast conf	Casp1-ASC yeast	NALP3 yeast rt
CC(C)COc1ccc(CSCCNC(=S)Nc2ccccc2)cc1	53*	.	-17	14	36	-7	80*	58*	41
O=C(Nc1ccc2c(c1)OCCO2)c1cc2ccccc2o1	53*	2	-2	18	-10	-3	69*	63*	73*
Cc1ccc(C(=O)Nc2scc(-c3ccccc3)c2C(=O)O)cc1	79*	0	-4	.	22	-10	78*	86*	82*
COc1ccc2cc(C=NNC(=O)c3c(Cl)cnn3C)c(Cl)nc2c1	.	-3	.	.	.	.	.	.	.
CCC(=NNc1ccccc1C)c1cnnc(SC)n1	.	4	.	.	.	.	.	.	.
Cc1ccc(OC(C)C(=O)Nc2ncc(Cl)cc2Cl)c([N+](=O)[O-])n1 (configuration not stated)	11	-26	.	.	-5	-4	.	.	.
CN(C)C=Nc1cc(=O)[nH]c(=O)n1C	.	-2	.	.	.	.	.	.	.
CC1=NN(C(=O)c2ccc(Br)cc2)C(O)(C(F)(F)OC(F)(F)F)C1 (configuration not stated)	51*	2	-4	9	2	.	50*	.	.
Cn1c(N2CCOCC2)c(/C=N/OC(=O)c2ccc(F)cc2)c2ccccc21	65*	.	94*	4	-6	20	84*	61*	56*
Cc1cc(C)c2cccc(N)c2n1	24	6	6	11	7	-10	.	.	.
O=C(C1CCN(S(=O)(=O)c2cccc3nsnc23)CC1)N1CCn2c1nc1ccccc12	74*	1	-3	6	-14	-11	75*	66*	75*
COc1ccc(C=NNC(=O)c2nnn(-c3nonc3N)c2-c2cccc(OC)c2)cc1	.	-7	.	.	.	.	.	.	.
C(=NNc1ccccc1)c1nc2ccccc2s1	.	0	.	.	.	.	.	.	.
COc1cc(OC)c(OC)cc1C=NNc1ccc(Cl)nn1	.	8	.	.	.	.	.	.	.
COc1ccc2cc3cc(C(=O)NCCN4CCN(c5ccccc5F)CC4)oc3nc2c1	53*	-498	29	-4	-22	1	16	.	.
CC(=NNC(=O)CN(c1ccc(C)cc1)S(C)(=O)=O)c1cccs1	.	1	.	.	.	.	.	.	.
COc1ccccc1N1CCN(N=C(C)c2ccccc2O)CC1	.	3	.	.	.	.	.	.	.

High-throughput results as filed in PubChem BioAssay.
